Assay outcomes: PubChem BioAssay, The Scripps Research Institute Molecular Screening Center
The list is not random: actives were taken first. Their share in the collection is about 2.2%.
NR2E3 ag-1: inhibitors of NR2E3-RetCOR corepressor binding, primary screen, NR2E3 agonist project, biochemical, TR-FRET, GST-NR2E3, biotin-RetCOR; inhibition of corepressor binding, % at 4.78 µM; AID 2300, 2010; 320,000 compounds, 0.12% hits; 1536-well; Photoreceptor-specific nuclear receptor (Homo sapiens), Q9Y5X4;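 active means percent inhibition above the cutoff of mean plus 3 SD of all tested compounds, set per screening campaign, cut at about 20% in these data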;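 further: 0% = DMSO wells and 100% = biotin wells as full block of FRET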
Target sequence (Q9Y5X4 whole entry, looked up): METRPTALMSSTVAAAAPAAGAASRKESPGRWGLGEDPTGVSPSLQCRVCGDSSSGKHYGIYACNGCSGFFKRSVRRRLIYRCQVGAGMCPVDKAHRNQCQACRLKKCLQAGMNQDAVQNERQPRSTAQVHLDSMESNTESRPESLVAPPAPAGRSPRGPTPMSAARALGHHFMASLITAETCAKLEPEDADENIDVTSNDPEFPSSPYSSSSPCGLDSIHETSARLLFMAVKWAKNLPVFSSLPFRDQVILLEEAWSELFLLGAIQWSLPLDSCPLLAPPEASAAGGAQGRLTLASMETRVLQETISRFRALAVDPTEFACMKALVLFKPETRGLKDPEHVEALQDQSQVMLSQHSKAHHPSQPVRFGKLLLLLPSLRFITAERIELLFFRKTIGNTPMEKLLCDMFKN
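Format: 1536-well format; test system: GST-NR2E3 and biotin-RetCOR proteins; read-out basis: percent inhibition of TR-FRET ratio; timing: 5 h incubation at 4 °C; detection: time-resolved FRET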
SMARCA2 act: SMARCA2 (BRM) function activators, primary screen, cell-based, luminescence, high throughput; MG213 cells, MMTV-luciferase reporter, dexamethasone, overnight; activation, % at 9.1 µM; 370,000 compounds, 1% hits; AID 652017, 2013; in the data active means activation above about 7.8%;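 further: 0% = vehicle wells and 100% = reference activator wells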
NR2E3 ag-2: NR2E3 agonists in two-hybrid cells, primary screen, cell-based, luminescence, CHO-S, Gal4-NCOR/VP16-NR2E3; Photoreceptor-specific nuclear receptor (Homo sapiens), Q9Y5X4; luciferase; inhibition of corepressor binding, % at 3.98 µM; 360,000 compounds, 0.35% hits;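 active means inhibition above the mean of all tested compounds plus 3 SD, cut at about 70% in these data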;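 further: 0% = DMSO with NR2E3 transfected cells and 100% = cells lacking NR2E3 construct; higher means lower luciferase signal from less NR2E3 corepressor binding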
COUP-TFII inh: NR2F2 transcriptional activity inhibitors, primary screen, cell-based, luciferase reporter, HEK293T, luminescence; HEK293T NGFI-A luciferase reporter; AID 686940, 2013; inhibition, % at 8.6 µM; 370,000 compounds, 0.7% hits; COUP transcription factor 2 (Homo sapiens), P24468;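 active means inhibition above a per-plate cutoff, mean inhibition of test wells between control levels plus 3 SD, cut at about 38% in these data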;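 further: cells cotransfected with COUP-TFII expression vector driving the NGFI-A reporter; 0% = median of COUP-TF2 test wells and 100% = reporter-only cells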
GalR3 antagonist: GalR3 antagonists in HEK293 cells, primary screen, cell-based, fluorescence readout | inhibition, % at 3 µM | 360,000 compounds, 0.44% hits | AID 651719, 2012 | Galanin receptor type 3 (Homo sapiens), O60755 | HEK293 GalR3-CNG cAMP membrane potential fluorescence; galR3 body fused to GalR1 C-terminus;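 active means inhibition above the screen-wide average plus 3 SD, cut at about 13% in these data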;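 further: forskolin and galanin both at EC90 stimulate the cells; cAMP rise reported by CNG channel membrane potential dye signal; 0% = forskolin plus galanin with DMSO and 100% = forskolin alone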
SMARCA2 conf: SMARCA2 (BRM) function activators, confirmation, cell-based, luminescence, triplicate. MG213 cells, MMTV-luciferase with dexamethasone, overnight; MG213 cells expressing E1A, Rb sequestered; DMSO wells 0%, reference activator 100%. activation, % at 9.1 µM. shares compounds with SMARCA2 act. 3,500 compounds, 30% hits. AID 652260, 2013;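 active means activation above its plate's cutoff, the mean activation of tested wells plus 3 SD, cut at about 7.9% in these data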
VP16 Luc act: GAL4-VP16 luciferase reporter activation, counter-screen for SMARCA2 (BRM) activator project, cell-based, pG5luc, luminescence, high throughput. AID 686939, 2013. shares compounds with SMARCA2 act. HEK293 GAL4-VP16 pG5luc reporter; scaled: DMSO wells 0%, SAHA wells 100%. 3,500 compounds, 41% hits. activation, % at 9.1 µM;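 active means activation above the solvent-only control well mean plus 3 SD, averaged across control plates, cut at about 5.2% in these data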
The depositor's hits bear a star; · = no result shown.

SMILES	NR2E3 ag-1	SMARCA2 act	NR2E3 ag-2	COUP-TFII inh	GalR3 antagonist	SMARCA2 conf	VP16 Luc act
Fc1cccc(F)c1-n1c(CN2CCCCC2)csc1=S	0	0	-41	2	-6	·	·
O=C(C1CCN(c2ncnc3c2sc2cccc(F)c23)CC1)N1CCN(Cc2ccc(F)cc2)CC1	·	-8	·	10	·	·	·
CC1CCC2(CCC(=O)N2CCCOC(=O)c2ccccc2)CC1 (stereo not drawn)	·	0	·	-5	·	·	·
COc1ccc(-c2nc(CSCC(=O)NCC3CCCO3)c(C)o2)cc1OC (stereo not drawn)	0	-1	-14	-12	-4	·	·
O=C(Nc1ccccn1)c1csc2c1CCCC2	4	11*	-108	-56	-1	6	6.5*
CCc1nnc(NC(=O)c2cccc(NC(=O)C(C)C)c2)s1	1	8.8*	-68	-31	-6	4	5.9*
Nc1ccc(N=Nc2ccccc2)c2ccccc12	5	2	-4	-33	-9	·	·
O=C(Nc1ccc(Br)cc1Cl)c1cnccn1	4	9.4*	-22	1	-7	12*	4
CC(=O)c1ccc(N2CCN(C(=O)C3CCN(S(=O)(=O)c4ccc5c(c4)CC(C)N5C(C)=O)CC3)CC2)cc1 (stereo not drawn)	1	-2	3	-9	-7	·	·
COc1cc(OC)cc(C(=O)N[C@H](C(=O)NC23CC4CC(CC(C4)C2)C3)C(C)C)c1	4	9.9*	3	0	-5	1	0
O=C1Nc2ccccc2/C1=C/c1cnc(-c2ccccc2)[nH]1	-2	18*	-142	-46	-6	13*	11*
CCOc1ccc(-c2ccc(SCC(=O)NC3CCCCC3)nn2)cc1	3	8.5*	-50	-3	2	5	8.9*
CCOC(=O)C1CN(S(=O)(=O)c2ccccc2)c2cc(S(=O)(=O)CC)ccc2O1 (stereo not drawn)	-3	-1	-12	2	-8	·	·
COc1ccc(C(=O)/C=C/c2ccccc2)c(O)c1	1	8.2*	-20	-29	-6	4	2
CN(Cc1ccccc1)C(=O)OCc1cn(Cc2cc(F)ccc2F)nn1	·	-3	·	-24	·	·	·
CN1CCN(C(=S)NC(=O)c2cccc([N+](=O)[O-])c2)CC1	2	7	-2	12	3	·	·
Cc1csc(-c2coc3cc(O)cc(C)c3c2=O)n1	1	9.0*	-126	-50	-11	15*	7.5*
CCCn1c(=NC(=O)c2ccco2)c(C(=O)OCC)cc2c(=O)n3ccccc3nc21	1	13*	9	-49	-1	4	2
C/C(=N\NC(=O)c1ccc(Cl)cc1)c1cccs1	·	8.4*	-102	-52	5	20*	14*
CCCOc1ccc(-c2cnc(N)s2)cc1	1	13*	-75	-40	-9	7	10*
CS(=O)(=O)c1ccc(C(=O)OCC(=O)N2CCOCC2)cc1[N+](=O)[O-]	·	8.2*	7	-3	-7	18*	1
Nc1cccn2c(-c3ccc(Cl)c(Cl)c3)cnc12	2	6	-172	-32	-8	·	·
COc1ccc(/C=C2\Oc3ccccc3C2=O)cc1	·	4	-118	-28	-7	·	·
O=C(CSc1nnc(Cc2cccs2)n1-c1ccc(Cl)cc1)Nc1ccc(OCc2ccccc2)cc1	·	-5	·	0	·	·	·
CCN(CC)S(=O)(=O)c1ccc2c(c1)c(=O)c(C(=O)NCCCN(C)c1ccccc1)cn2C	-1	5	-13	13	-1	·	·
SMILES	NR2E3 ag-1	SMARCA2 act	NR2E3 ag-2	COUP-TFII inh	GalR3 antagonist	SMARCA2 conf	VP16 Luc act
C/C(=N\Nc1nccnc1Cl)c1ccc(O)cc1	5	7	-91	-41	-10	·	·
COCCNC(=O)/C(C#N)=C/C=C/c1ccccc1[N+](=O)[O-]	-4	12*	8	-14	2	18*	0
CN1CCCC1CCNc1ccc2c(=O)c3ccccc3oc2c1 (stereo not drawn)	7	11*	-75	-34	-6	14*	8.9*
COC(=O)[C@]12C[C@H](CC(=O)N3CCSCC3)C(=O)N(Cc3ccco3)C1=C[C@H](C(C)(C)C)O[C@@H]2C	·	-3	·	4	·	·	·
Fc1cccc(F)c1-n1c(CN2CCOCC2)csc1=S	1	8.7*	-9	11	-9	-1	-1
CCOC(=O)Cn1cncc1-c1ccc([N+](=O)[O-])cc1	2	13*	-45	-29	0	6	3
Cc1cc(C(=O)O/N=C(\N)c2ccncc2)ccc1[N+](=O)[O-]	-4	14*	-109	-10	-4	6	5.2*
CCOC(=O)[C@H](Cc1ccccc1)NC(=O)[C@H]1C[C@@]2(N3CCCCC3)c3ccccc3N(C(=O)OC(C)(C)C)[C@H]2N1C(=O)OC(C)(C)C	·	-4	·	13	·	·	·
CC(=O)Nc1nc2ncccn2c1-c1ccc(F)c(F)c1	·	0	·	9	·	·	·
Cc1ccc(-c2cc(-c3ccccc3Cl)[nH]n2)c(O)c1	1	8.6*	-178	-44	-2	4	11*
C[C@@H]1ON(C)[C@H]2C[C@H]3c4[nH]c5c(-c6ccc7c(c6)OCO7)cccc5c4CCN3C[C@@H]12	·	-3	·	-4	·	·	·
CC(=O)c1c(C)oc2ccc(N(C(C)=O)S(=O)(=O)c3ccc(Cl)c([N+](=O)[O-])c3)cc12	0	0	0	-7	-3	·	·
COc1ccc(NC(=O)CN(Cc2ccccc2)Cc2ccccc2)cc1S(N)(=O)=O	-5	-1	0	5	-11	·	·
COC(CNC(=O)[C@H](Cc1ccccc1)NC(C)(C)C(=O)NC1CCCCC1)OC	·	·	·	17	·	·	·
CCN(CC)C(=N)/C(C#N)=N/Nc1ccccc1	-3	13*	-47	-25	-6	7	1
O=C(NCc1ccc(F)cc1)C(c1cccnc1)N(C(=O)c1csnn1)c1ccccc1 (stereo not drawn)	1	9.0*	-10	18	-7	-4	0
CCCCN1C(=O)N2Cc3ccccc3C2CS1(=O)=O (stereo not drawn)	·	7	·	-51	·	·	·
CCCCc1c(-c2ccccc2OC)ncn1C(C)c1ccc(Cl)cc1 (stereo not drawn)	·	-6	·	2	-8	·	·
Cc1cccc(C)c1NC(=O)[C@@H]1CC(=O)O[C@@H]1c1ccccc1	·	-4	·	-9	·	·	·
COc1ccc(NC(=O)C2Cc3c(-c4ccc(NC(C)=O)cc4)ccnc3O2)cc1OC (stereo not drawn)	·	5	1	-5	-2	·	·
Cc1[nH]c2ccccc2c1/C=N/NC(=O)c1ccccc1	2	-2	-69	-26	-10	·	·
CN1CCc2c(c3ccccc3n2Cc2ccccc2)C1	-1	-2	1	-21	-8	-2	2
C=CC[C@H]1c2ccccc2[C@H]2N3N=Cc4ccccc4[C@H]3[C@H](CCc3ccccc3)C(=O)N2N1C(=O)c1ccccc1	·	-1	·	14	·	·	·
